Test results as given in ChEMBL document CHEMBL4699431, “Design and synthesis of substituted (1-(benzyl)-1H-1,2,3-triazol-4-yl)(piperazin-1-yl)methanone conjugates: study on their apoptosis inducing ability and tubulin polymerization inhibition” (RSC Med Chem, 2020).
Activity calls are given as the source filed them. No cut-off for these calls is given here.

Key:
HeLa = experiment: Cytotoxicity against human HeLa cells assessed as reduction in cell viability incubated for 48 hrs by MTT assay; type: functional, cell-based
Summary of the method: (§1)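 Cells plated at 3000-4500 per well and treated after 24 h. DMSO stocks (20 mM) were diluted in medium to final DMSO <0.1%, twofold series […], 48 h. MTT (0.5 mg/mL) was added for 4 h, formazan dissolved in DMSO, absorbance read at 570 nm.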

NCI-H460 = experiment: Cytotoxicity against human NCI-H460 cells assessed as reduction in cell viability incubated for 48 hrs by MTT assay; type: functional, cell-based; conditions: NCI-H460, 48 h; summary of the method: as §1
Tubulin (Homo sapiens) = Tubulin (Homo sapiens) (UniProt P68371+Q9H4B7+P0DPH7+P68366+Q13509+Q71U36+P04350+Q3ZCM7+P07437+P68363+Q9BQE3+Q6PEY2+Q13885+Q9BVA1+Q9BUF5); experiment: Inhibition of tubulin polymerization in human BT-474 cells assessed as microtubule disruption at 2 uM by immunohistochemistry assay; type: cell-based
Summary of the method: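 Cells on glass coverslips exposed 48 h to 2 μM, with CA-4 as positive control. Fixed in 4% paraformaldehyde 20 min, permeabilized with 0.2% Triton X-100 5 min, held in methanol overnight at 4 °C, blocked in 1% BSA 60 min. Stained with α-tubulin antibody (1:1000, 2 h) then FITC anti-mouse secondary 1 h; microtubule network imaged by confocal microscopy.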

BT-474 [1] = experiment: Induction of morphological changes in human BT-474 cells assessed as cell shrinkage incubated for 48 hrs by phase-contrast microscope method; type: functional, cell-based; conditions: dose microM 0.5-2.5, time 48.0 hrs
Summary of the method: (§2)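 Plated at 5×10^4 cells/well, dosed after 24 h at 0.5, 1 and 2.5 μM. After 48 h, morphology was examined and photographed under phase-contrast microscopy.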

BT-474 [2] = experiment: Induction of morphological changes in human BT-474 cells assessed as loss of cell-cell adhesion incubated for 48 hrs by phase-contrast microscope method; type: functional, cell-based; conditions: dose microM 0.5-2.5, time 48.0 hrs; summary of the method: as §2
BT-474 [3] = experiment: Induction of morphological changes in human BT-474 cells assessed reduction in number of viable cells incubated for 48 hrs by phase-contrast microscope method; type: functional, cell-based; conditions: dose microM 0.5-2.5, time 48.0 hrs; summary of the method: as §2
BT-474 [4] = experiment: Induction of apoptosis in human BT-474 cells assessed as non-uniform distribution of chromatin incubated for 48 hrs by acridine orange/ethidium bromide double staining-based fluorescence microscopic analysis; type: functional, cell-based; conditions: dose microM 0.5-2.5, time 48.0 hrs
Summary of the method: (§3)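 Plated at 5×10^4 cells/well, treated after 24 h and held 48 h at 37 °C, 5% CO₂. Acridine orange and ethidium bromide (10 µg/mL each) added in equal volumes, then cells viewed by fluorescence microscopy at 200x.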

BT-474 [5] = experiment: Induction of apoptosis in human BT-474 cells assessed as chromatin condensation at 0.5 to 2.5 uM incubated for 24 hrs by DAPI staining based DAPI staining based confocal microscopic analysis; type: functional, cell-based; conditions: dose microM 0.5-2.5, time 24.0 hrs
BT-474 [6] = experiment: Inhibition of clonogenicity in human BT-474 cells assessed as reduction in colony formation measured after 7 days by crystal violet staining; type: functional, cell-based; conditions: dose microM 0.5-2.5, time 7.0 day
Summary of the method: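 100 cells/well in 6-well plates; after overnight attachment, treated 12 h, then grown in fresh medium at 37 °C, 5% CO₂ with medium changed every 2 days. Colonies fixed and stained with 1% crystal violet in methanol for 3 h, counted by imaging, expressed as percent of untreated control.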

BT-474 [7] = experiment: Cell cycle arrest in human BT-474 cells assessed as increase in accumulation in G1 phase at 0.5 uM by propidium iodide staining based flow cytometry(reference value: 4.06%); type: functional
Summary of the method: (§4)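 Seeded at 1 x 10⁵ cells/well, after 24 h serum-starved 6 h to synchronize, then returned to FBS-containing medium and treated at 0.5, 1 and 2.5 μM. Harvested cells were PBS-washed, fixed in ice-cold 70% ethanol, stained with propidium iodide (50 μg/mL) plus RNase A for 20 min at 37 °C in the dark. About 10,000 events analysed by flow cytometry.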

BT-474 [8] = experiment: Cell cycle arrest in human BT-474 cells assessed as increase in accumulation in G2/M phase at 0.5 uM by propidium iodide staining based flow cytometry(reference value: 19.35%); type: functional; summary of the method: as §4
BT-474 [9] = experiment: Cell cycle arrest in human BT-474 cells assessed as increase in accumulation in G1 phase at 1 uM by propidium iodide staining based flow cytometry(reference value: 4.06%); type: functional; summary of the method: as §4
BT-474 [10] = experiment: Cell cycle arrest in human BT-474 cells assessed as increase in accumulation in G2/M phase at 1 uM by propidium iodide staining based flow cytometry(reference value: 19.35%); type: functional; summary of the method: as §4
BT-474 [11] = experiment: Cell cycle arrest in human BT-474 cells assessed as increase in accumulation in G1 phase at 2.5 uM by propidium iodide staining based flow cytometry(reference value: 4.06%); type: functional; summary of the method: as §4
BT-474 [12] = experiment: Cell cycle arrest in human BT-474 cells assessed as increase in accumulation in S phase at 2.5 uM by propidium iodide staining based flow cytometry(reference value: 2.22%); type: functional; summary of the method: as §4
BT-474 [13] = experiment: Induction of mitochondrial membrane potential loss in human BT-474 cells assessed as depolarized cell population (P2) at 0.5 uM incubated for 48 hrs by JC1 staining based flow cytometry (reference value: 0.48 %); type: functional
Summary of the method: (§5)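 Cells (1x10⁶/mL) adhered overnight, then exposed to 0.5, 1 and 2.5 μM for 48 h. Collected, PBS-washed, incubated with JC-1 dye (1 μM) for 30 min at 37 °C, washed twice, trypsinized, centrifuged and read by flow cytometry.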

BT-474 [14] = experiment: Induction of mitochondrial membrane potential loss in human BT-474 cells assessed as depolarized cell population (P2) at 1 uM incubated for 48 hrs by JC1 staining based flow cytometry (reference value: 0.48 %); type: functional; summary of the method: as §5
BT-474 [15] = experiment: Induction of mitochondrial membrane potential loss in human BT-474 cells assessed as depolarized cell population (P2) at 2.5 uM incubated for 48 hrs by JC1 staining based flow cytometry (reference value: 0.48 %); type: functional; summary of the method: as §5
BT-474 [16] = experiment: Induction of apoptosis in human BT-474 cells assessed as chromatin condensation incubated for 48 hrs by acridine orange/ethidium bromide double staining-based fluorescence microscopic analysis; type: functional, cell-based; conditions: dose microM 0.5-2.5, time 48.0 hrs; summary of the method: as §3
BT-474 [17] = experiment: Induction of apoptosis in human BT-474 cells assessed as membrane bleeding incubated for 48 hrs by acridine orange/ethidium bromide double staining-based fluorescence microscopic analysis; type: functional, cell-based; conditions: dose microM 0.5-2.5, time 48.0 hrs; summary of the method: as §3
BT-474 [18] = experiment: Induction of apoptosis in human BT-474 cells assessed as chromatin damage at 0.5 to 2.5 uM incubated for 24 hrs by DAPI staining based DAPI staining based confocal microscopic analysis; type: functional, cell-based; conditions: dose microM 0.5-2.5, time 24.0 hrs
BT-474 [19] = experiment: Induction of mitochondrial membrane potential loss in human BT-474 cells assessed as depolarized cell population (P1) at 0.5 uM incubated for 48 hrs by JC1 staining based flow cytometry (reference value: 98.09 %); type: functional; summary of the method: as §5
BT-474 [20] = experiment: Induction of mitochondrial membrane potential loss in human BT-474 cells assessed as depolarized cell population (P1) at 1 uM incubated for 48 hrs by JC1 staining based flow cytometry (reference value: 98.09 %); type: functional; summary of the method: as §5
BT-474 [21] = experiment: Induction of mitochondrial membrane potential loss in human BT-474 cells assessed as depolarized cell population (P1) at 2.5 uM incubated for 48 hrs by JC1 staining based flow cytometry (reference value: 98.09 %); type: functional; summary of the method: as §5
BT-474 [22] = experiment: Induction of apoptosis in human BT-474 cells after 48 hrs by Annexin-V alexa fluor 488/PI staining based flow cytometry analysis; conditions: dose microM 0.5-2.5, time 48.0 hrs

inhibition (Tubulin (Homo sapiens)): Active
Compound: O=C(c1cn(Cc2cccc(Oc3ccccc3)c2)nn1)N1CCN(S(=O)(=O)c2ccc(Br)cc2)CC1
IC50 (HeLa): 1020 nM
IC50 (NCI-H460): 4.88 µM
Activity (BT-474 [1]): Active
Activity (BT-474 [2]): Active
Activity (BT-474 [3]): Active
Activity (BT-474 [4]): Dose-dependent effect
Activity (BT-474 [5]): Active
inhibition (BT-474 [6]): Dose-dependent effect
Activity (BT-474 [7]): 11%
Activity (BT-474 [8]): 58.93%
Activity (BT-474 [9]): 9.41%
Activity (BT-474 [10]): 62.72%
Activity (BT-474 [11]): 11.3%
Activity (BT-474 [12]): 5.57%
Activity (BT-474 [13]): 50.48%
Activity (BT-474 [14]): 61.44%
Activity (BT-474 [15]): 89.84%
Activity (BT-474 [16]): Dose-dependent effect
Activity (BT-474 [17]): Dose-dependent effect
Activity (BT-474 [18]): Active
Activity (BT-474 [19]): 50.26%
Activity (BT-474 [20]): 41.46%
Activity (BT-474 [21]): 10.81%
Activity (BT-474 [22]): Dose-dependent effect
